system: Klebsiella pneumoniae; assay: Synergistic antibacterial activity against Klebsiella pneumoniae 660/1568 producing KPC-3 assessed as meropenem MIC at 8 ug/ml by broth microdilution method; type: functional; conditions: dose 8 µg/ml
Procedure, shortened: (§1)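 Broth microdilution per CLSI guidelines, using custom frozen panels. […] Each partner drug was also tested alone. MICs were run in triplicate and the modal value is reported.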

Structure (SMILES) | MIC [µg/mL]
O=C(NNC(=O)[C@@H]1CC[C@@H]2CN1C(=O)N2OS(=O)(=O)O)[C@@H]1CCCNC1 [ZIDEBACTAM] | ≤ 0.12

system: Klebsiella pneumoniae; assay: Synergistic antibacterial activity against Klebsiella pneumoniae 11978 producing OXA-48 assessed as meropenem MIC at 4 ug/ml by broth microdilution method; type: functional; conditions: dose 4 µg/ml; procedure, shortened: as §1

Structure (SMILES) | MIC [µg/mL]
O=C(NNC(=O)[C@@H]1CC[C@@H]2CN1C(=O)N2OS(=O)(=O)O)[C@@H]1CCCNC1 [ZIDEBACTAM] | ≤ 0.12

system: Klebsiella pneumoniae; assay: Synergistic antibacterial activity against Klebsiella pneumoniae jefferson 1775 producing OXA-48 assessed as meropenem MIC at 4 ug/ml by broth microdilution method; type: functional; conditions: dose 4 µg/ml

Structure (SMILES) | MIC [µg/mL]
O=C(NNC(=O)[C@@H]1CC[C@@H]2CN1C(=O)N2OS(=O)(=O)O)[C@@H]1CCCNC1 [ZIDEBACTAM] | ≤ 0.12

system: Klebsiella pneumoniae; assay: Synergistic antibacterial activity against Klebsiella pneumoniae 729/1679 producing KPC-3 assessed as meropenem MIC at 8 ug/ml by broth microdilution method; type: functional; conditions: dose 8 µg/ml; procedure, shortened: as §1

Structure (SMILES) | MIC [µg/mL]
O=C(NNC(=O)[C@@H]1CC[C@@H]2CN1C(=O)N2OS(=O)(=O)O)[C@@H]1CCCNC1 [ZIDEBACTAM] | ≤ 0.12

system: Acinetobacter baumannii; assay: Synergistic antibacterial activity against Acinetobacter baumannii PR408 producing OXA-24/40 assessed as meropenem MIC at 8 ug/ml by broth microdilution method; type: functional; conditions: dose 8 µg/ml

Structure (SMILES) | MIC [µg/mL]
O=C(NNC(=O)[C@@H]1CC[C@@H]2CN1C(=O)N2OS(=O)(=O)O)[C@@H]1CCCNC1 [ZIDEBACTAM] | > 16

system: Klebsiella pneumoniae; assay: Synergistic antibacterial activity against Klebsiella pneumoniae jefferson 1775 producing OXA-48 assessed as cefepime MIC at 4 ug/ml by broth microdilution method; type: functional; conditions: dose 4 µg/ml

Structure (SMILES) | MIC [µg/mL]
O=C(NNC(=O)[C@@H]1CC[C@@H]2CN1C(=O)N2OS(=O)(=O)O)[C@@H]1CCCNC1 [ZIDEBACTAM] | ≤ 0.12

system: Escherichia coli; assay: Synergistic antibacterial activity against Escherichia coli DH10B transfected with pBC SK (-) KPC-2 assessed as meropenem MIC at 4 ug/ml by broth microdilution method; type: functional; conditions: dose 4 µg/ml

Structure (SMILES) | MIC [µg/mL]
O=C(NNC(=O)[C@@H]1CC[C@@H]2CN1C(=O)N2OS(=O)(=O)O)[C@@H]1CCCNC1 [ZIDEBACTAM] | ≤ 0.12

system: Acinetobacter baumannii; assay: Synergistic antibacterial activity against Acinetobacter baumannii PR476 producing OXA-24/40 assessed as cefepime MIC at 4 ug/ml by broth microdilution method; type: functional; conditions: dose 4 µg/ml

Structure (SMILES) | MIC [µg/mL]
O=C(NNC(=O)[C@@H]1CC[C@@H]2CN1C(=O)N2OS(=O)(=O)O)[C@@H]1CCCNC1 [ZIDEBACTAM] | 1

system: Escherichia coli; assay: Synergistic antibacterial activity against Escherichia coli DH10B transfected with pBR322-catI-KPC-2 assessed as meropenem MIC at 8 ug/ml by broth microdilution method; type: functional; conditions: dose 8 µg/ml; procedure, shortened: as §1

Structure (SMILES) | MIC [µg/mL]
O=C(NNC(=O)[C@@H]1CC[C@@H]2CN1C(=O)N2OS(=O)(=O)O)[C@@H]1CCCNC1 [ZIDEBACTAM] | ≤ 0.12

system: Klebsiella pneumoniae; assay: Synergistic antibacterial activity against Klebsiella pneumoniae 977/1916 producing KPC-3 assessed as cefepime MIC at 8 ug/ml by broth microdilution method; type: functional; conditions: dose 8 µg/ml

Structure (SMILES) | MIC [µg/mL]
O=C(NNC(=O)[C@@H]1CC[C@@H]2CN1C(=O)N2OS(=O)(=O)O)[C@@H]1CCCNC1 [ZIDEBACTAM] | ≤ 0.12

system: Klebsiella pneumoniae; assay: Synergistic antibacterial activity against Klebsiella pneumoniae 1398/2291 producing KPC-3 assessed as cefepime MIC at 8 ug/ml by broth microdilution method; type: functional; conditions: dose 8 µg/ml; procedure, shortened: as §1

Structure (SMILES) | MIC [µg/mL]
O=C(NNC(=O)[C@@H]1CC[C@@H]2CN1C(=O)N2OS(=O)(=O)O)[C@@H]1CCCNC1 [ZIDEBACTAM] | ≤ 0.12

system: Klebsiella pneumoniae; assay: Synergistic antibacterial activity against Klebsiella pneumoniae 660/1568 producing KPC-3 assessed as cefepime MIC at 4 ug/ml by broth microdilution method; type: functional; conditions: dose 4 µg/ml; procedure, shortened: as §1

Structure (SMILES) | MIC [µg/mL]
O=C(NNC(=O)[C@@H]1CC[C@@H]2CN1C(=O)N2OS(=O)(=O)O)[C@@H]1CCCNC1 [ZIDEBACTAM] | ≤ 0.12

system: Klebsiella pneumoniae; assay: Synergistic antibacterial activity against Klebsiella pneumoniae NY BS producing OXA-232 assessed as cefepime MIC at 8 ug/ml by broth microdilution method; type: functional; conditions: dose 8 µg/ml

Structure (SMILES) | MIC [µg/mL]
O=C(NNC(=O)[C@@H]1CC[C@@H]2CN1C(=O)N2OS(=O)(=O)O)[C@@H]1CCCNC1 [ZIDEBACTAM] | ≤ 0.12

system: Bacteria; assay: Inhibition of bacteria ADC-7 assessed as Koff rate using nitrocefin as substrate incubated for 30 mins; conditions: not given

Structure (SMILES) | K
O=C(NNC(=O)[C@@H]1CC[C@@H]2CN1C(=O)N2OS(=O)(=O)O)[C@@H]1CCCNC1 [ZIDEBACTAM] | 1.1 10^-3/s

system: Acinetobacter baumannii; assay: Synergistic antibacterial activity against Acinetobacter baumannii PR476 producing OXA-24/40 assessed as meropenem MIC at 8 ug/ml by broth microdilution method; type: functional; conditions: dose 8 µg/ml

Structure (SMILES) | MIC [µg/mL]
O=C(NNC(=O)[C@@H]1CC[C@@H]2CN1C(=O)N2OS(=O)(=O)O)[C@@H]1CCCNC1 [ZIDEBACTAM] | 0.25

system: Klebsiella pneumoniae; assay: Synergistic antibacterial activity against Klebsiella pneumoniae 1315/2198 producing KPC-3 assessed as cefepime MIC at 8 ug/ml by broth microdilution method; type: functional; conditions: dose 8 µg/ml; procedure, shortened: as §1

Structure (SMILES) | MIC [µg/mL]
O=C(NNC(=O)[C@@H]1CC[C@@H]2CN1C(=O)N2OS(=O)(=O)O)[C@@H]1CCCNC1 [ZIDEBACTAM] | ≤ 0.12

system: Pseudomonas aeruginosa; assay: Synergistic antibacterial activity against Pseudomonas aeruginosa 795 assessed as cefepime MIC at 4 ug/ml by broth microdilution method; type: functional; conditions: dose 4 µg/ml

Structure (SMILES) | MIC [µg/mL]
O=C(NNC(=O)[C@@H]1CC[C@@H]2CN1C(=O)N2OS(=O)(=O)O)[C@@H]1CCCNC1 [ZIDEBACTAM] | 16

system: Klebsiella pneumoniae; assay: Synergistic antibacterial activity against Klebsiella pneumoniae 729/1679 producing KPC-3 assessed as meropenem MIC at 4 ug/ml by broth microdilution method; type: functional; conditions: dose 4 µg/ml; procedure, shortened: as §1

Structure (SMILES) | MIC [µg/mL]
O=C(NNC(=O)[C@@H]1CC[C@@H]2CN1C(=O)N2OS(=O)(=O)O)[C@@H]1CCCNC1 [ZIDEBACTAM] | ≤ 0.12

system: Escherichia coli; assay: Synergistic antibacterial activity against Escherichia coli DH10B assessed as meropenem MIC at 4 ug/ml by broth microdilution method; type: functional; conditions: dose 4 µg/ml

Structure (SMILES) | MIC [µg/mL]
O=C(NNC(=O)[C@@H]1CC[C@@H]2CN1C(=O)N2OS(=O)(=O)O)[C@@H]1CCCNC1 [ZIDEBACTAM] | ≤ 0.12

— ChEMBL document CHEMBL5247575 (J Med Chem, 2018)
